{
  "source": "ChEMBL document CHEMBL5344437",
  "about": "“Novel Drug Screening Assay for Acanthamoeba castellanii and the Anti-Amoebic Effect of Carbonic Anhydrase Inhibitors” (J Med Chem, 2024)",
  "type_in_all_cases": "functional, organism-based",
  "key": {"[1]": {"tested_on": "Acanthamoeba castellanii", "assay": "Anti-amoebic activity against Acanthamoeba castellanii ATCC 30010 trophozoites assessed as reduction in amoebic growth at 1 to 100 nM incubated for 24 to 72 hrs by crystal violet staining based assay", "conditions": "dose 1-100 nM, time 24-72 hrs", "in_short": "(§1)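 Trophozoites scraped from an axenic PYG culture at +25 °C were plated at 1000 cells per well with an inhibitor dilution series in PYG medium, with a separate plate for each time point (24, 48, 72 h). Cells were fixed with methanol, stained with 0.1% crystal violet, dissolved in 10% acetic acid and read at 590 nm. Two experiments, 6–15 wells per concentration; unpaired t-test versus control at 72 h.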"}, "[2]": {"tested_on": "Acanthamoeba castellanii", "assay": "Anti-amoebic activity against Acanthamoeba castellanii ATCC 30010 trophozoites assessed as reduction in amoebic growth at 1 to 100 uM incubated for 24 to 72 hrs by crystal violet staining based assay", "conditions": "dose 1-100 µM, time 24-72 hrs", "in_short": "as §1"}, "[3]": {"tested_on": "Acanthamoeba castellanii", "assay": "Anti-amoebic activity against Acanthamoeba castellanii ATCC 30010 cyst assessed as inhibition of excystation at >= 10 uM incubated for 72 hrs by crystal violet staining based assay"}, "[4]": {"tested_on": "Acanthamoeba castellanii", "assay": "Anti-amoebic activity against Acanthamoeba castellanii ATCC 30010 trophozoites assessed as reduction in amoebic growth at 100 uM incubated for 24 to 72 hrs by crystal violet staining based assay", "conditions": "time 24-72 hrs", "in_short": "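Trophozoites scraped from steady-state PYG culture, 1000 cells per well in inhibitor-containing PYG, +25 °C, separate plates read at 24, 48, 72 h. Methanol fix, 0.1% crystal violet, 10% acetic acid elution, A590. Two experiments, ≥3 wells each. Unpaired t-test vs drug-free control at 72 h.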"}, "[5]": {"tested_on": "Acanthamoeba castellanii", "assay": "Anti-amoebic activity against Acanthamoeba castellanii ATCC 30010 cyst assessed as reduction in cyst survival at 1 mM incubated for 24 to 72 hrs by crystal violet staining based assay", "conditions": "time 24-72 hrs", "in_short": "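Scraped PYG-grown cells, 1000 per well, exposed 24, 48 or 72 h at +25 °C. Medium-inhibitor solution then moved to new plates, topped with fresh medium, and held 5 days at +25 °C to allow excystation. Methanol fix, 0.1% crystal violet, 10% acetic acid, A590. Unpaired t-test vs control at 72 h.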"}, "[6]": {"tested_on": "Acanthamoeba castellanii", "assay": "Anti-amoebic activity against Acanthamoeba castellanii ATCC 30010 cyst assessed as inhibition of excystation at 100 uM incubated for 72 hrs by crystal violet staining based assay", "in_short": "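Axenic culture in PYG medium at +25 °C, grown past peak density to induce encystment; 1000 cysts per well added to inhibitor diluted in PYG, incubated 72 h at +25 °C. Methanol fix, 0.1% crystal violet stain (remaining cysts washed off), dissolve in 10% acetic acid, absorbance 590 nm. Unpaired t-test vs drug-free control; 6 replicates.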"}, "[7]": {"tested_on": "Acanthamoeba castellanii", "assay": "Anti-amoebic activity against Acanthamoeba castellanii ATCC 30010 trophozoites assessed as reduction in amoebic growth at 100 nM incubated for 24 to 72 hrs by crystal violet staining based assay", "conditions": "time 24-72 hrs", "in_short": "as §1"}, "[8]": {"tested_on": "Acanthamoeba castellanii", "assay": "Anti-amoebic activity against Acanthamoeba castellanii ATCC 30010 cyst assessed as reduction in cyst survival at […] incubated for 24 to 72 hrs by crystal violet staining based assay", "conditions": "time 24-72 hrs", "in_short": "(§2)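 Cyst survival: after 24, 48 or 72 h of inhibitor exposure of 1000 cells per well in PYG, the medium-inhibitor solution was moved to a new plate and topped up with fresh medium. It was then incubated 5 days at +25 °C so cysts could excyst. Wells were fixed with methanol, stained with 0.1% crystal violet, eluted with 10% acetic acid and read at 590 nm. Unpaired t-test versus control at 72 h.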"}, "[9]": {"tested_on": "Acanthamoeba castellanii", "assay": "Anti-amoebic activity against Acanthamoeba castellanii ATCC 30010 cyst assessed as inhibition of excystation at 10 uM incubated for 72 hrs by crystal violet staining based assay"}, "[10]": {"tested_on": "Acanthamoeba castellanii", "assay": "Anti-amoebic activity against Acanthamoeba castellanii ATCC 30010 trophozoites assessed as reduction in amoebic growth at 938 nM incubated for 24 to 72 hrs by crystal violet staining based assay", "conditions": "time 24-72 hrs", "in_short": "as §1"}, "[11]": {"tested_on": "Acanthamoeba castellanii", "assay": "Anti-amoebic activity against Acanthamoeba castellanii ATCC 30010 cyst assessed as reduction in cyst survival at 9.38 uM incubated for 24 to 72 hrs by crystal violet staining based assay", "conditions": "time 24-72 hrs", "in_short": "as §2"}, "[12]": {"tested_on": "Acanthamoeba castellanii", "assay": "Anti-amoebic activity against Acanthamoeba castellanii ATCC 30010 cyst assessed as inhibition of excystation at 188 nM incubated for 72 hrs by crystal violet staining based assay"}, "[13]": {"tested_on": "Acanthamoeba castellanii", "assay": "Anti-amoebic activity against Acanthamoeba castellanii ATCC 30010 trophozoites assessed as reduction in amoebic growth at 15.6 uM incubated for 24 to 72 hrs by crystal violet staining based assay", "conditions": "time 24-72 hrs", "in_short": "as §1"}, "[14]": {"tested_on": "Acanthamoeba castellanii", "assay": "Anti-amoebic activity against Acanthamoeba castellanii ATCC 30010 cyst assessed as reduction in cyst survival at 7.81 to 250 uM incubated for 24 to 72 hrs by crystal violet staining based assay", "conditions": "dose 7.81-250 µM, time 24-72 hrs", "in_short": "as §2"}, "[15]": {"tested_on": "Acanthamoeba castellanii", "assay": "Anti-amoebic activity against Acanthamoeba castellanii ATCC 30010 cyst assessed as reduction in cyst survival at >= 500 uM incubated for 24 to 72 hrs by crystal violet staining based assay", "conditions": "time 24-72 hrs", "in_short": "as §2"}, "[16]": {"tested_on": "Acanthamoeba castellanii", "assay": "Anti-amoebic activity against Acanthamoeba castellanii ATCC 30010 cyst assessed as inhibition of excystation at >= 62.5 uM incubated for 72 hrs by crystal violet staining based assay"}},
  "note": "The source made the active and inactive calls. No cut-off for these calls is given here.",
  "data": [
    {"smiles": "CCN[C@H]1CN(CCCOC)S(=O)(=O)c2sc(S(N)(=O)=O)cc21", "values": [
      {"measurement": "Activity", "setting": "[1]", "value": "inactive"},
      {"measurement": "Activity", "setting": "[2]", "value": "inactive"},
      {"measurement": "Activity", "setting": "[3]", "value": "Active"}
    ]},
    {"smiles": "CC(=O)Nc1nnc(S(N)(=O)=O)s1", "values": [
      {"measurement": "Activity", "setting": "[4]", "value": "Active"},
      {"measurement": "Activity", "setting": "[5]", "value": "Active"},
      {"measurement": "Activity", "setting": "[6]", "value": "Active"}
    ]},
    {"smiles": "CCN[C@H]1C[C@H](C)S(=O)(=O)c2sc(S(N)(=O)=O)cc21", "values": [
      {"measurement": "Activity", "setting": "[7]", "value": "Active"},
      {"measurement": "Activity", "setting": "[8]", "value": "Active"},
      {"measurement": "Activity", "setting": "[9]", "value": "Active"}
    ]},
    {"smiles": "CCOc1ccc2nc(S(N)(=O)=O)sc2c1", "values": [
      {"measurement": "Activity", "setting": "[10]", "value": "Active"},
      {"measurement": "Activity", "setting": "[11]", "value": "Active"},
      {"measurement": "Activity", "setting": "[12]", "value": "Active"}
    ]},
    {"smiles": "NN1CCN(NC(=S)S)CC1", "values": [
      {"measurement": "Activity", "setting": "[13]", "value": "Active"},
      {"measurement": "Activity", "setting": "[14]", "value": "inactive"},
      {"measurement": "Activity", "setting": "[15]", "value": "Active"},
      {"measurement": "Activity", "setting": "[16]", "value": "Active"}
    ]}
  ]
}
